From ChEMBL document CHEMBL5120973, “Discovery of Desmuramylpeptide NOD2 Agonists with Single-Digit Nanomolar Potency” (ACS Med Chem Lett, 2022)
Calls of active or inactive are those of the source. The rule behind the calls is not given here.

Assays:
PBMC [1] = assay: Synergistic potentiation of IFN-gamma-induced cytotoxicity of human PBMCs against human K562 cells assessed as increase in dead cells level at 1 uM incubated for 18 hrs before addition of K562 cells by CFSE/Sytox Blue staining based flow cytometry relative to control
PBMC [2] = assay: Synergistic potentiation of LPS-induced cytotoxicity of human PBMCs against human K562 cells assessed as increase in dead cells level at 1 uM incubated for 18 hrs before addition of K562 cells by CFSE/Sytox Blue staining based flow cytometry relative to control
[3] = molecular target: Nucleotide-binding oligomerization domain-containing protein 2 (Homo sapiens) (UniProt Q9HC29); assay: Agonist activity at NOD2 in human PBMC assessed as induction of IL-1beta production at 1 uM incubated for 18 hrs; type: cell-based; conditions: filed as agonist
Procedure, shortened: (§1)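 500,000 cells/well in 500 μL medium, treated 18 h at 37 °C, 5% CO2 against a 0.1% DMSO vehicle. Cell-free supernatants stored at -80 °C. Cytokines measured by cytometric bead array (human inflammatory cytokines) on a flow cytometer.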

[4] = molecular target: Nucleotide-binding oligomerization domain-containing protein 2 (Homo sapiens) (UniProt Q9HC29); assay: Agonist activity at NOD2 in human PBMC assessed as induction of TNFalpha production at 1 uM incubated for 18 hrs; type: cell-based; conditions: filed as agonist
Procedure, shortened: as §1

[5] = molecular target: Nucleotide-binding oligomerization domain-containing protein 2 (Homo sapiens) (UniProt Q9HC29); assay: Agonist activity at NOD2 in human PBMC assessed as induction of IL-6 production at 1 uM incubated for 18 hrs; type: cell-based; conditions: filed as agonist
Procedure, shortened: as §1

[6] = molecular target: Nucleotide-binding oligomerization domain-containing protein 2 (Homo sapiens) (UniProt Q9HC29); assay: Agonist activity at NOD2 in human PBMC assessed as induction of IL-8 production at 1 uM incubated for 18 hrs; type: cell-based; conditions: filed as agonist
Procedure, shortened: as §1

[7] = molecular target: Nucleotide-binding oligomerization domain-containing protein 2 (Homo sapiens) (UniProt Q9HC29); assay: Synergistic agonist activity at NOD2 in human PBMC assessed as induction of IL-1beta production at 1 uM incubated for 18 hrs in presence of IFN-gamma; type: cell-based; conditions: filed as agonist
Procedure, shortened: (§2)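 PBMCs (500,000/well) treated with agonist at 1 μM together with LPS (10 ng/mL) or IFN-γ (200 U/mL); vehicle 0.1% DMSO. Supernatants taken after 18 h at 37 °C, 5% CO2, stored at -80 °C, then assayed for cytokines by cytometric bead array on a flow cytometer.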

[8] = molecular target: T1, Nucleotide-binding oligomerization domain-containing protein 2 (Mus musculus) (UniProt Q8K3Z0); assay: Agonist activity at mouse NOD2 expressed in RAW -Blue NOD2 reporter cells by colorimetry based SEAP assay; conditions: filed as agonist
T1 sequence (whole entry): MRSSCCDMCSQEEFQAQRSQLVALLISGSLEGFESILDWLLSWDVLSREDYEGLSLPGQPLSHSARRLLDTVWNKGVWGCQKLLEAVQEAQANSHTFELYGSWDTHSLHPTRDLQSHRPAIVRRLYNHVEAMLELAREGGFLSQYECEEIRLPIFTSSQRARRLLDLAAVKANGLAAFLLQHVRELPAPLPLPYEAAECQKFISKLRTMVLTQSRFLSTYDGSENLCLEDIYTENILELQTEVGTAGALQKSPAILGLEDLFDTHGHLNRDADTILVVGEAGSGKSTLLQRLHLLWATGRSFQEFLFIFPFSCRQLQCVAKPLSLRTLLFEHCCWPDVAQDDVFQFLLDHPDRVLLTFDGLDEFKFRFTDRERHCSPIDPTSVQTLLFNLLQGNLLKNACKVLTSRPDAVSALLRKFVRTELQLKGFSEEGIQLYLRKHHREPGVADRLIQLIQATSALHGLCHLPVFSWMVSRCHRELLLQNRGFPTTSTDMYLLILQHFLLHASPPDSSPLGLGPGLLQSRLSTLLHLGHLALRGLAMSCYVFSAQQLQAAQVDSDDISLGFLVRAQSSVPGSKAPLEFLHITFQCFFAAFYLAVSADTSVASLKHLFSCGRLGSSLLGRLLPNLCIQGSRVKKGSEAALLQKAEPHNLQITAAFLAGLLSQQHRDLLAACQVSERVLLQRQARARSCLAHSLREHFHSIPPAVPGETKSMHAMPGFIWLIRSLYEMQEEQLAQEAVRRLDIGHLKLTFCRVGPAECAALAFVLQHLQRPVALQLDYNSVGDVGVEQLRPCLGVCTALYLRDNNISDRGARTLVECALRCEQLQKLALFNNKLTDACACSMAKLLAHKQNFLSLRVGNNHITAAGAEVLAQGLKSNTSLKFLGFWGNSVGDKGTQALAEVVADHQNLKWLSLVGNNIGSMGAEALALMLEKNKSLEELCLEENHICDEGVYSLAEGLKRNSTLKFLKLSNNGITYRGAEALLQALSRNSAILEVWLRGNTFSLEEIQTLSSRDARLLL

[9] = molecular target: Nucleotide-binding oligomerization domain-containing protein 2 (Homo sapiens) (UniProt Q9HC29); assay: Synergistic agonist activity at NOD2 in human PBMC assessed as induction of TNFalpha production at 1 uM incubated for 18 hrs in presence of IFN-gamma; type: cell-based; conditions: filed as agonist
Procedure, shortened: as §2

[10] = molecular target: Nucleotide-binding oligomerization domain-containing protein 2 (Homo sapiens) (UniProt Q9HC29); assay: Synergistic agonist activity at NOD2 in human PBMC assessed as induction of IL-6 production at 1 uM incubated for 18 hrs in presence of LPS; type: cell-based; conditions: filed as agonist
Procedure, shortened: as §2

[11] = molecular target: Nucleotide-binding oligomerization domain-containing protein 2 (Homo sapiens) (UniProt Q9HC29); assay: Synergistic agonist activity at NOD2 in human PBMC assessed as induction of IL-1beta production at 1 uM incubated for 18 hrs in presence of LPS; type: cell-based; conditions: filed as agonist
Procedure, shortened: as §2

[12] = molecular target: Nucleotide-binding oligomerization domain-containing protein 2 (Homo sapiens) (UniProt Q9HC29); assay: Synergistic agonist activity at NOD2 in human PBMC assessed as induction of TNF-alpha production at 1 uM incubated for 18 hrs in presence of LPS; type: cell-based; conditions: filed as agonist
Procedure, shortened: as §2

[13] = molecular target: Nucleotide-binding oligomerization domain-containing protein 2 (Homo sapiens) (UniProt Q9HC29); assay: Synergistic agonist activity at NOD2 in human PBMC assessed as induction of IL-6 production at 1 uM incubated for 18 hrs in presence of IFN-gamma; type: cell-based; conditions: filed as agonist
Procedure, shortened: as §2

Chain of Nucleotide-binding oligomerization domain-containing protein 2 (Homo sapiens) (Q9HC29 whole entry, the tested form may be a part): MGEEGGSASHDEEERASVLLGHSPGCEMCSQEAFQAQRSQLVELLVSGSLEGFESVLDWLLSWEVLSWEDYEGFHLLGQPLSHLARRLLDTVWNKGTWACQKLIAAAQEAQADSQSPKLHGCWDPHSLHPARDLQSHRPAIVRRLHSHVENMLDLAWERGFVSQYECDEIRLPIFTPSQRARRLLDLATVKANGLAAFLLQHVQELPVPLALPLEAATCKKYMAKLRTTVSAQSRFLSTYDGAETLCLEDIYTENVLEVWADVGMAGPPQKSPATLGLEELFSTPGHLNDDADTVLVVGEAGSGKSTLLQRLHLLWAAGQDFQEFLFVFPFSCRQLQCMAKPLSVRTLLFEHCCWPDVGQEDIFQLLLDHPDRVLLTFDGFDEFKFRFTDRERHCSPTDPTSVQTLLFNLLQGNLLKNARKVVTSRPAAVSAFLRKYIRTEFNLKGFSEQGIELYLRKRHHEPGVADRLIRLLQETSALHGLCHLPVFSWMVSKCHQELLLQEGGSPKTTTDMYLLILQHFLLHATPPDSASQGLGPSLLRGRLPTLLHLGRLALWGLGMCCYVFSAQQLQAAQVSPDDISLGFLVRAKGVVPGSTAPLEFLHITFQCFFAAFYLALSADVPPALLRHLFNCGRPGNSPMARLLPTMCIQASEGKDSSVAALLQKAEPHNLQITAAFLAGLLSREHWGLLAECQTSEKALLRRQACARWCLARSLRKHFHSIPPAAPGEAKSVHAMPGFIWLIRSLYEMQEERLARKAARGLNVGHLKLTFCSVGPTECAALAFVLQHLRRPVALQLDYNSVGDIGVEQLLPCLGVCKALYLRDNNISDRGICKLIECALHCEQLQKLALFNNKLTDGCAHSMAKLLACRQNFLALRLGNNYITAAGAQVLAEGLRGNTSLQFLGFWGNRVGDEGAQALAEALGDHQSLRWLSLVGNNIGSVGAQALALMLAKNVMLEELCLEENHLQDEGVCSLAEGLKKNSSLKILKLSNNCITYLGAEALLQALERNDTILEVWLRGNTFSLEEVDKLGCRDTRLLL

Activity [3] | Activity [4] | Activity [5] | Activity [6] | Activity [7] | Activity [8] | Activity [9] | Activity [10] | Activity [11] | Activity [12] | Activity [13] | SMILES | Activity (PBMC [1]) | Activity (PBMC [2])
– | – | – | – | – | – | – | – | – | – | – | COc1cc(/C=C/C(=O)NCC(=O)N[C@H](C(=O)N[C@H](CCC(=O)OC2CCCC2)C(=O)OC2CCCC2)C(C)C)ccc1O | Active | Active
Active | Active | Active | Active | – | – | – | – | – | – | – | CC(=O)N[C@@H]1[C@@H](O[C@H](C)C(=O)N[C@@H](C)C(=O)N[C@H](CCC(=O)O)C(N)=O)[C@@H](O)[C@@H](CO)O[C@H]1O | – | –
Active | Active | Active | Active | Active | Active | Active | Active | Active | Active | Active | CCOC(=O)CC[C@@H](NC(=O)[C@@H](NC(=O)CNC(=O)/C=C/c1ccc(OC(=O)CC23CC4CC(CC(C4)C2)C3)c(OC)c1)C(C)C)C(=O)OCC | Active | Active
